Assay outcomes: PubChem, Sanford-Burnham Center for Chemical Genomics
HKDC1 inhibitor = blocks human hexokinase HKDC1 activity | Q2TB90 | recombinant HKDC1, G6PDH/diaphorase resazurin coupled fluorescence | inhibition, % at 20 µM | 0.16% of 340,000 active | AID 493160;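 active = inhibition above about 35% when tested at 20 µM, limit read from the data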;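 also: plate controls were DMSO wells with enzyme for no effect and DMSO wells lacking enzyme for full effect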
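System: Recombinant HKDC1 hexokinase | Amount: HKDC1 at 5 µg/mL | Reagent: Glucose with 1 mM ATP | Doses: Single 20 µM dose | Incubation: Reaction time 90 min, room temperature, protected from light | Signal: Coupled resazurin fluorescence, excitation 525 nm, emission 613 nm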
Diaphorase inh = inhibits diaphorase or chemically oxidizes, flagging diaphorase assay artifacts; diaphorase resazurin-to-resorufin fluorescence, NADH, 16 min; bacterial (C. kluyveri) enzyme, not human; inhibition, % at 20 µM; 0.69% of 190,000 active;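 active = primary screen inhibition at 20 µM above a set limit, cut at about 50% in these data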;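 also: plate controls were DMSO with full reaction for no effect and wells lacking NADH for full effect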
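Benchmarks: positive control wells lacking NADH, neutral wells with DMSO only. System: bacterial diaphorase enzyme (C. kluyveri). Input: 0.14 U/mL diaphorase, enzyme working solution. Detection: resorufin fluorescence, excitation 544 nm, emission 590 nm. Times: 16-min room-temperature incubation before reading.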
G6PDH CS = L. mesenteroides G6PDH inhibition counter-screen. 0.12% of 200,000 active. Purified L. mesenteroides G6PDH, diaphorase/resazurin coupled fluorescence, 45 min. inhibition, % at 5 µM; in the data active = inhibition above about 50%
PfG6PD inh = PfG6PD (Plasmodium falciparum) enzyme inhibition; PfGluPho enzyme, NADPH resazurin-diaphorase fluorescence; inhibition, % at 20 µM; 0.78% of 350,000 active; AID 504690;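 active = inhibition reaching at least a set limit at 20 µM in the primary screen, cut at about 59% in these data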;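 also: 0% = DMSO wells with substrate and 100% = DMSO wells lacking glucose-6-phosphate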
Diaph act CS = diaphorase activation or chemical reduction counter-screen | activation factor at 20 µM | Diaphorase/resazurin coupled assay, resorufin fluorescence, 16 min; hits give high values; 1 = vehicle wells, 0 = NADH-free wells | 0.005% of 190,000 active | AID 1229;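 active = diaphorase activity raised at least twofold by the compound at 20 µM; inactive = activation factor below 2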
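Assay system: Purified diaphorase enzyme from Clostridium kluyveri | Amount: Enzyme 0.07 U/mL final | Dosing: Compound 20 µM once, DMSO 1% | Timing: 16 min reaction at room temperature | Detection: Fluorescence, excitation 544 nm and emission 590 nm | Evaluation: Higher resorufin formation from activation or reduction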
HKDC1 act conf2 = confirmation of human HKDC1 activators; AID 504708; 14% of 740 active; inhibition, % at 20 µM; recombinant HKDC1, G6PDH/diaphorase resazurin fluorescence; hits give low values; shares compounds with HKDC1 inhibitor;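 active = inhibition at or below a set negative limit, negative inhibition meaning the enzyme was activated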
The depositor's hits bear a star; nt = no result shown. Compounds with a hit are over-represented: about 1.2% of the library has one in this group of screens.

SMILES | HKDC1 inhibitor | Diaphorase inh | G6PDH CS | PfG6PD inh | Diaph act CS | HKDC1 act conf2
COC(=O)C1CCN(C(=O)/C=C/c2ccc3c(c2)OCO3)CC1 | -7 | nt | nt | 1 | nt | nt
CC(=O)n1cc(N(C(=O)CCl)c2ccc(Cl)cc2)c2ccccc21 | 58* | nt | nt | -1 | nt | 33
Cc1cc(C)n(CCC(=O)N/N=C/c2ccc(O)cc2O)n1 | -42 | 15 | -9 | -18 | 0.9 | -36
CCCCn1c(SC(C)C(=O)c2ccc(OC)cc2)nc2cc(S(N)(=O)=O)ccc21 (stereo unspecified) | 0 | 23 | -2 | 55 | 0.8 | nt
Cc1ccc(S(=O)(=O)N2C[C@H]3C(=O)C[C@@H](c4ccccc4F)N(S(=O)(=O)c4ccc(C)cc4)[C@H]3C[C@H]2c2cccc3ccccc23)cc1 | nt | nt | nt | -2 | nt | nt
N#Cc1ccc2c(c1)nnn2-c1ccccc1 | 5 | nt | nt | 23 | nt | nt
CCCCNC(=O)c1sc(=S)n2c1[nH]c(=O)c1ccc(C(=O)NCCc3ccc(OC)c(OC)c3)cc12 | 48* | nt | nt | 46 | nt | 50
Cc1cc2c(cc1S(=O)(=O)N1CCN(c3cccc(C)c3C)CC1)OCC(=O)N2 | 1 | nt | nt | 14 | nt | nt
CC(C)(C)n1[nH]c2c3c(ccc2c1=O)C(=O)c1ccccc1C3=O | 42* | 30 | 42 | 29 | 0.7 | 12
COc1ccc(NC(=O)CSc2ccc(-c3cccnc3)nn2)c(OC)c1 | 32 | nt | nt | 37 | nt | 39
NC(=S)N/N=C/c1cccc(O)c1O | 12 | 60* | 66* | 6 | 0.4 | nt
CC(=NNc1nc2ccccc2o1)c1cc2ccccc2cn1 | -48 | nt | nt | 40 | nt | -77*
COc1cc(OC)cc(C(=O)NC(=S)NNC(=O)c2cnccn2)c1 | -42 | 68* | -16 | -3 | 0.3 | -40*
COc1ccccc1NS(=O)(=O)c1ccc(O)c(C(=O)OCC(=O)N2c3ccccc3CC2C)c1 (stereo unspecified) | 0 | 15 | -2 | 11 | 0.9 | nt
CCN(CC)S(=O)(=O)c1ccc(N/N=C(\C)c2ccc(OC)cc2O)nc1 | 31 | nt | nt | 53 | nt | 20
Cc1ccc(-n2[nH]c3c4c(ccc3c2=O)C(=O)c2ccccc2C4=O)cc1 | -7 | 4 | 21 | -2 | 1 | nt
COC(=O)c1ccc(NC(=O)CSc2n[nH]c(-c3ccncc3)n2)cc1 | 36* | 32 | -18 | 38 | 0.7 | 43
CN(Cc1ccccc1)C(=O)c1ccc(S(=O)(=O)N(C)c2ccccc2)cc1 | -5 | nt | nt | 5 | nt | nt
O=C(/C=C\c1ccc2c(c1)OCO2)CC1(O)C(=O)Nc2ccccc21 (stereo unspecified) | 2 | nt | nt | -4 | nt | nt
Cc1cc(Cl)ccc1N=C1N=C(N)c2ccccc21 | 0 | 14 | -1 | 8 | 0.9 | nt
CCCC(=O)Nc1nnc(SCC(=O)N2CCCCC2)s1 | -4 | nt | nt | 10 | nt | nt
COc1ccc(-c2[nH]c(-c3ccc(SC)cc3)nc2SCC(=O)Nc2nccs2)cc1 | -54 | 22 | 0 | 15 | 0.8 | -36*
Cc1cc(NC(=S)NC(=O)c2ccccc2)ccc1-c1cc2ccccc2oc1=O | -47 | 15 | -2 | 12 | 0.8 | -14
CC1CCCN(C(=S)SCC(=O)c2cc(Br)cc(Br)c2O)C1 (stereo unspecified) | -15 | 62* | 23 | -20 | 0.4 | nt
C=CCNc1ncnc2c1cnn2-c1cccc(C)c1 | 2 | 14 | 16 | 19 | 0.9 | nt
SMILES | HKDC1 inhibitor | Diaphorase inh | G6PDH CS | PfG6PD inh | Diaph act CS | HKDC1 act conf2
CN=c1scc(C)n1/N=C/c1cc(Br)c(O)c(OC)c1 | 3 | 10 | 1 | -3 | 0.9 | nt
CC1C/C(=C\c2cccnc2)C(=O)/C(=C/c2cccnc2)C1 (stereo unspecified) | 40* | 0 | -9 | 4 | 1 | 23
Cc1cc2cc(CN(Cc3cccs3)S(=O)(=O)c3ccc4c(c3)OCCO4)c(=O)[nH]c2cc1C | -47 | 6 | -16 | 5 | 0.9 | -16
Fc1ccc(N2C(=S)SC(=Nc3ccccc3)C2=Nc2ccccc2)cc1 | -50 | nt | nt | 7 | nt | -32
CCc1nnc(N/N=C\c2ccc(OC(C)=O)c(OC)c2)n1N | -3 | nt | nt | 33 | nt | nt
COC(=O)/C(=N/Nc1cccc(C)c1)N1CCCc2ccccc21 | -6 | 11 | 0 | 28 | 0.9 | nt
COCCCC1CCN(C(=O)CCc2nnc(CCCCc3ccccc3)o2)CC1 | -2 | 12 | 25 | -19 | 0.9 | nt
Cc1cccc(C(=O)N2CCCC(Nc3ccc(C)c(C)c3)C2)n1 (stereo unspecified) | 3 | nt | nt | 6 | nt | nt
Cc1ccc(NC(=O)C(C)OC(=O)Cn2cnc3ccccc3c2=O)cc1 (stereo unspecified) | -7 | nt | nt | 4 | nt | nt
COc1cccc2c(SCC(=O)N/N=C/c3ccc(O)cc3O)cc(C)nc12 | -25 | 10 | -12 | -29 | 0.9 | nt
O=C(COc1coc(CN2CCN(Cc3ccccc3)CC2)cc1=O)Nc1ccccc1 | 4 | nt | nt | -19 | nt | nt
COc1cc(-c2ccc(Nc3ccccc3C(=O)O)c(OC)c2)ccc1Nc1ccccc1C(=O)O | 42* | nt | nt | 1 | nt | -6
O=C(NCCC1=CCCCC1)c1ccc([N+](=O)[O-])cc1 | 3 | -7 | 11 | -8 | 1.1 | nt
O=C1CSC(=S)N1N=Cc1ccccc1O | -42 | nt | nt | 47 | nt | -9
COc1ccc2[nH]c3c4c(ccc3c2c1)C(=O)C=CC4=O | 51* | nt | nt | 90* | nt | 33
Cc1nc([N+](=O)[O-])c(Br)n1CC(=O)c1ccc2ccccc2c1 | 46* | 36 | 1 | 0 | 0.6 | 40
c1ccc(C2Nc3cccc4cccc(c34)N2)cc1 | 13 | nt | nt | 55 | nt | nt
Cn1c(N)c(C(=O)Nc2ccccc2F)sc1=S | -6 | nt | nt | 7 | nt | nt
CC(C)c1nnc(NC(=O)CCS(=O)(=O)c2ccccc2)s1 | 6 | nt | nt | -4 | nt | nt
CC(=NNC(=S)SCc1ccccc1)c1ccccn1 | -47 | nt | nt | -6 | nt | -28*
CC(C)N(C(=O)[C@H]1C[C@H](CC(=O)NCCN2CCOCC2)C(=O)N2CCc3c([nH]c4ccc(Cl)cc34)[C@]12C)C(C)C | 1 | nt | nt | -2 | nt | nt
Cc1c(C(=O)Oc2ccc(-c3cnc4ccccc4n3)cc2)cccc1[N+](=O)[O-] | -89 | 24 | -4 | 42 | 0.8 | -27
COc1cc(/C=C(\C#N)c2nc3ccc(C)cc3[nH]2)cc([N+](=O)[O-])c1O | 41* | 98* | 17 | 14 | 0 | 42
c1ccc2c(c1)ncn2Cc1nnc2sc(-c3ccncc3)nn12 | -5 | 19 | -14 | 54 | 0.8 | nt
O=C(O)c1ccc(NC2=C/C(=N/S(=O)(=O)c3ccccc3)c3ccccc3C2=O)cc1 | 72* | -43 | 41 | 107* | 1.4 | 76
O/C=c1\ccc2cccc3nc(C(F)(F)F)nc1c23 | 40* | nt | nt | 10 | nt | 21
O=C(Nc1ccccn1)c1ccc(C(=O)Nc2ccccn2)cc1 | 3 | nt | nt | -12 | nt | nt
Cc1ccc(NC(=O)CN2C(=O)S/C(=C\c3ccc(-c4cccc(C(=O)O)c4C)o3)C2=O)cc1C | 33 | 110* | 2 | -13 | -0.1 | -26
